Laboratory results from ChEMBL document CHEMBL1641417, “Cytotoxicity and topoisomerase I/II inhibition of glycosylated 2-phenyl-indoles, 2-phenyl-benzo[b]thiophenes and 2-phenyl-benzo[b]furans” (Bioorg Med Chem, 2011).
pIC50: −log10 of the molar value. Each block holds one molecule with its values, some of them ahead of it. The source made the active and inactive calls. No cut-off for these calls is given here.

Columns and labels:
[1] = test system: HT-29; experiment: Cytotoxicity against human HT-29 cells assessed as cell viability at 100 uM after 72 hrs by MTS assay; conditions: HT-29, 72 h
[2] = test system: HT-29; experiment: Cytotoxicity against human HT-29 cells assessed as cell viability at 25 uM after 72 hrs by MTS assay; conditions: HT-29, 72 h
[3] = test system: HepG2; experiment: Cytotoxicity against human HepG2 cells assessed as cell viability at 100 uM after 72 hrs by MTS assay; conditions: HepG2, 72 h
[4] = test system: HT-29; experiment: Cytotoxicity against human HT-29 cells at 25 uM after 72 hrs by MTS assay
[5] = test system: MCF7; experiment: Cytotoxicity against human MCF7 cells assessed as cell viability at 100 uM after 72 hrs by MTS assay; conditions: MCF7, 72 h
[6] = test system: MCF7; experiment: Cytotoxicity against human MCF7 cells assessed as cell viability at 25 uM after 72 hrs by MTS assay; conditions: MCF7, 72 h
[7] = test system: MCF7; experiment: Cytotoxicity against human MCF7 cells at 25 uM after 72 hrs by MTS assay
[8] = test system: HepG2; experiment: Cytotoxicity against human HepG2 cells assessed as cell viability at 25 uM after 24 hrs by MTS assay; format: functional; conditions: HepG2, 24 h, read-out: Activity
[9] = test system: HepG2; experiment: Cytotoxicity against human HepG2 cells at 25 uM after 72 hrs by MTS assay
[10] = test system: HT-29; experiment: Cytotoxicity against human HT-29 cells after 72 hrs by MTS assay; conditions: HT-29, 72 h
[11] = target: T1, DNA topoisomerase 1 (Homo sapiens) (UniProt P11387); experiment: Inhibition of human recombinant DNA topoisomerase 1-mediated DNA cleavage assessed as decrease in relaxation of supercoiled plasmid substrate DNA at 100 uM after 30 mins by agarose gel electrophoresis
T1 sequence (whole entry): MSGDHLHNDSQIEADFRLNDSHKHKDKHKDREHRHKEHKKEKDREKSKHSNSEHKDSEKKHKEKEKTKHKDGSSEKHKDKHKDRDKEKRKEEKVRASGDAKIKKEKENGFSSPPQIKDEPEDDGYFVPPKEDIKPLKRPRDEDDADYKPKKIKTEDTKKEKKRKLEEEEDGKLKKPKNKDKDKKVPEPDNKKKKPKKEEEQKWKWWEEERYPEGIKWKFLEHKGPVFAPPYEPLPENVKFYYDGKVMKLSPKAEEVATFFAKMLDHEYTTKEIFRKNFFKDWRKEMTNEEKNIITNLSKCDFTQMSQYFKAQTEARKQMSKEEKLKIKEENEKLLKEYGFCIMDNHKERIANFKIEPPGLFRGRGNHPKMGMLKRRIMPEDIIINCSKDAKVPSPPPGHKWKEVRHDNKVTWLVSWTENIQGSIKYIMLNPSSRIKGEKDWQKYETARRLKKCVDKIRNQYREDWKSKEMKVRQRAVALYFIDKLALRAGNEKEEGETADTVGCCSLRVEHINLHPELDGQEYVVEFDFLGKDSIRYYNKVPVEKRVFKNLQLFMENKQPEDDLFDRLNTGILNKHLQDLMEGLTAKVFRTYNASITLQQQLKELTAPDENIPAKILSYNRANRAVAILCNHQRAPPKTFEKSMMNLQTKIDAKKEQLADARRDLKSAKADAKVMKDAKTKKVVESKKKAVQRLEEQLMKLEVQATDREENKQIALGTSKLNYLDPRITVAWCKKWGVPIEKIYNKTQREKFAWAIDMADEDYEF

[12] = target: DNA topoisomerase 2-alpha (Homo sapiens) (UniProt P11388); experiment: Inhibition of human recombinant DNA topoisomerase 2alpha-mediated DNA cleavage assessed as decrease in relaxation of supercoiled plasmid substrate DNA at 100 uM after 30 mins by agarose gel electrophoresis
[13] = test system: Nucleic Acid; experiment: Binding affinity to DNA by ethidium bromide staining-based FID assay; parameters: concentration or dose not given beside the values
[14] = test system: MCF7; experiment: Cytotoxicity against human MCF7 cells after 72 hrs by MTS assay; conditions: MCF7, 72 h
[15] = test system: HepG2; experiment: Cytotoxicity against human HepG2 cells after 72 hrs by MTS assay; conditions: HepG2, 72 h
[16] = Cytotoxicity against mouse NIH/3T3 cells after 3 days by MTS assay; format: cell-based; conditions: NIH3T3, 72 h
How it was run: (§1)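 Non-tumour cells were CRL-7761 human skin, Vero monkey kidney (DMEM high glucose, 5% FBS, 10 mM HEPES) and NIH/3T3 mouse (DMEM, 10% calf serum). Cells were seeded, left 24 h, then switched to serum-free DMEM-F12 with albumin, transferrin and insulin, with or without compound. Exposure was 3 days at 37 °C.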

[17] = Cytotoxicity against human CRL7761 cells after 3 days by MTS assay; format: cell-based; conditions: 72 h
How it was run: as §1

[18] = test system: Vero; experiment: Cytotoxicity against african green monkey Vero cells after 3 days by MTS assay; format: cell-based; conditions: Chlorocebus sabaeus, 72 h
How it was run: as §1

[19] = target: DNA topoisomerase 2-alpha (Homo sapiens) (UniProt P11388); experiment: Inhibition of human recombinant DNA topoisomerase 2alpha-mediated DNA cleavage assessed as decrease in relaxation of supercoiled plasmid substrate DNA at 20 uM after 30 mins by agarose gel electrophoresis

Chain of DNA topoisomerase 2-alpha (Homo sapiens) (P11388 whole entry): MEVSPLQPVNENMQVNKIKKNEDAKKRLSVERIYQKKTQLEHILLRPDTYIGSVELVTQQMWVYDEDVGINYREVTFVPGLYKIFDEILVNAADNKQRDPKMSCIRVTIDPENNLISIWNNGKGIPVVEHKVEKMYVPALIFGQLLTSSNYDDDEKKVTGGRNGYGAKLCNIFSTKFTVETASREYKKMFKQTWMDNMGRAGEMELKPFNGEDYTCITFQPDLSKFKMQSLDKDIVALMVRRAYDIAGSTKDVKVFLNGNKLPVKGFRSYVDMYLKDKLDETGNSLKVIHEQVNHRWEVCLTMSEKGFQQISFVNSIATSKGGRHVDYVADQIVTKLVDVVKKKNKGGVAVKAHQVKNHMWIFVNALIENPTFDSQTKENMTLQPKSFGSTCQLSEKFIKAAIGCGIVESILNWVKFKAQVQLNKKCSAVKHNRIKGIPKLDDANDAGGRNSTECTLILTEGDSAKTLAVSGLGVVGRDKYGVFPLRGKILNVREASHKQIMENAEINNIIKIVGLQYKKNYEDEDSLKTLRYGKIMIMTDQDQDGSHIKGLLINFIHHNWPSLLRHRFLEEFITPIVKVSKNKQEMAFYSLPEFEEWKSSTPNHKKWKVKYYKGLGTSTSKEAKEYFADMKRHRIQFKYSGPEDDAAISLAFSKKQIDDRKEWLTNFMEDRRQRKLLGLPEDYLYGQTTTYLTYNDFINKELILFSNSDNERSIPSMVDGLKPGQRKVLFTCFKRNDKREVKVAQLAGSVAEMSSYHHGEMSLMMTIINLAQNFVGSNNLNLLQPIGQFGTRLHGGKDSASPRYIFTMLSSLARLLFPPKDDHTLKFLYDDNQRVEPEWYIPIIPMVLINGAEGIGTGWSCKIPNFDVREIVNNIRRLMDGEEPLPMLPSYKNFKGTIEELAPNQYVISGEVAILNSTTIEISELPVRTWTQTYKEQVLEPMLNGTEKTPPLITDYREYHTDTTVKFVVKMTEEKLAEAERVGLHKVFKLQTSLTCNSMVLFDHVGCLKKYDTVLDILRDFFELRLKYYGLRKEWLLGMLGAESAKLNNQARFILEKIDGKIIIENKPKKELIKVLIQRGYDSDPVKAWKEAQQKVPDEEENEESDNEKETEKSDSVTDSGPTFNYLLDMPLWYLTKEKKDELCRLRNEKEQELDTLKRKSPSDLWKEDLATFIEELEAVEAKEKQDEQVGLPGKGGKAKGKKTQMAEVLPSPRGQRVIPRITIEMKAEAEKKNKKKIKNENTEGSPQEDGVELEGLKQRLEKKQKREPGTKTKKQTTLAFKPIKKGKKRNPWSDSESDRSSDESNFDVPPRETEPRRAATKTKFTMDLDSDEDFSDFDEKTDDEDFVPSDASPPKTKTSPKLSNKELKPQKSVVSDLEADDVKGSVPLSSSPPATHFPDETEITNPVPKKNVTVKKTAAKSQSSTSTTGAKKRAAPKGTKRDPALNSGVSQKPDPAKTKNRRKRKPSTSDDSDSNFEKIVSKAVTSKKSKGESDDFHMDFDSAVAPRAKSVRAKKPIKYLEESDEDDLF

Structure (SMILES): OCC#Cc1c(-c2ccccc2)[nH]c2ccccc12
viability at 100 µM [1]: 79%
viability at 25 µM [2]: 81%
viability at 100 µM [3]: 87%
Activity [4]: 100%
viability at 100 µM [5]: 109%
viability at 25 µM [6]: 121%
Activity [7]: 100%
viability at 25 µM [8]: 87%
Activity [9]: 100%

inhibition [11]: 8.8%
inhibition [12]: 7.1%
Activity [13]: 76.7%
Structure (SMILES): C[C@@H]1O[C@@H](OCC#Cc2c(-c3ccccc3)[nH]c3ccccc23)C[C@H](N)[C@@H]1O
viability at 25 µM [2]: < 1%
Activity [4]: 100%
pIC50 [10]: 4.85
viability at 25 µM [6]: < 1%
Activity [7]: 100%
pIC50 [14]: 4.80
viability at 25 µM [8]: < 1%
pIC50 [15]: 4.89
Activity [9]: 100%

Structure (SMILES): c1ccc(-c2cc3ccccc3s2)cc1
viability at 100 µM [1]: 81%
viability at 100 µM [3]: 88%
viability at 100 µM [5]: 113%

Structure (SMILES): c1ccc(-c2cc3ccccc3o2)cc1
viability at 100 µM [1]: 80%
viability at 100 µM [3]: 88%
viability at 100 µM [5]: 107%

Structure (SMILES): OCC#Cc1c(-c2ccccc2)oc2ccccc12
viability at 100 µM [1]: < 1%
viability at 25 µM [2]: 86%
viability at 100 µM [3]: < 1%
viability at 100 µM [5]: 2%
viability at 25 µM [6]: 86%
viability at 25 µM [8]: 88%

Structure (SMILES): C#CCO[C@H]1C[C@H](N)[C@H](O)[C@H](C)O1
viability at 100 µM [1]: 96%
viability at 100 µM [3]: 101%
viability at 100 µM [5]: 109%

inhibition [11]: 4%
inhibition [12]: 39.5%
Activity [13]: 78.4%
Structure (SMILES): C[C@@H]1O[C@@H](OCC#Cc2c(-c3ccccc3)[nH]c3ccccc23)CC[C@@H]1N
viability at 25 µM [2]: < 1%
Activity [4]: 100%
pIC50 [10]: 5.04
viability at 25 µM [6]: < 1%
Activity [7]: 100%
pIC50 [14]: 4.97
viability at 25 µM [8]: < 1%
pIC50 [16]: 4.83
pIC50 [17]: 4.62
pIC50 [18]: 4.69
pIC50 [15]: 4.94
Activity [9]: 100%

inhibition [11]: 7.9%
inhibition [12]: 16.4%
Activity [13]: 79.9%
Structure (SMILES): C[C@@H]1O[C@@H](OCC#Cc2c(-c3ccccc3)sc3ccccc23)CC[C@@H]1N
viability at 25 µM [2]: < 1%
Activity [4]: 100%
pIC50 [10]: 5.23
viability at 25 µM [6]: < 1%
Activity [7]: 100%
pIC50 [14]: 5.15
viability at 25 µM [8]: < 1%
pIC50 [16]: 5.01
pIC50 [17]: < 4.60
pIC50 [18]: 4.74
pIC50 [15]: 5.06
Activity [9]: 100%

inhibition [11]: 20.2%
inhibition [12]: 0%
Activity [13]: 68.5%
Structure (SMILES): C[C@@H]1O[C@@H](OCC#Cc2c(-c3ccccc3)oc3ccccc23)CC[C@@H]1N
viability at 25 µM [2]: < 1%
Activity [4]: 100%
pIC50 [10]: 5.19
viability at 25 µM [6]: < 1%
Activity [7]: 100%
pIC50 [14]: 4.99
viability at 25 µM [8]: < 1%
pIC50 [16]: 5.43
pIC50 [17]: < 4.60
pIC50 [18]: 4.96
pIC50 [15]: 5.10
Activity [9]: 100%

Structure (SMILES): Ic1c(-c2ccccc2)[nH]c2ccccc12
viability at 100 µM [1]: 91%
viability at 100 µM [3]: 91%
viability at 100 µM [5]: 103%

inhibition [11]: 32.2%
inhibition [12]: 22.2%
Activity [13]: 73.6%
Structure (SMILES): C[C@@H]1O[C@@H](OCC#Cc2c(-c3ccccc3)sc3ccccc23)C[C@H](N)[C@H]1O
viability at 25 µM [2]: < 1%
Activity [4]: 100%
pIC50 [10]: 4.96
viability at 25 µM [6]: 2%
Activity [7]: 100%
pIC50 [14]: 4.80
viability at 25 µM [8]: 2%
pIC50 [15]: 4.76
Activity [9]: 100%

Structure (SMILES): Cc1ccc(S(=O)(=O)n2c(-c3ccccc3)cc3ccccc32)cc1
viability at 100 µM [1]: 12%
viability at 25 µM [2]: 39%
viability at 100 µM [3]: 37%
viability at 100 µM [5]: 71%
viability at 25 µM [8]: 54%

inhibition [11]: 25.5%
inhibition [12]: 5.5%
Activity [13]: 50.5%
Structure (SMILES): C[C@@H]1O[C@@H](OCC#Cc2c(-c3ccccc3)oc3ccccc23)C[C@H](N)[C@H]1O
viability at 25 µM [2]: < 1%
Activity [4]: 100%
pIC50 [10]: 5.19
viability at 25 µM [6]: < 1%
Activity [7]: 100%
pIC50 [14]: 5.27
viability at 25 µM [8]: < 1%
pIC50 [16]: 5.19
pIC50 [17]: < 4.60
pIC50 [18]: 4.97
pIC50 [15]: 5.11
Activity [9]: 100%

Structure (SMILES): Cc1ccc(S(=O)(=O)n2c(-c3ccccc3)c(C#CCO)c3ccccc32)cc1
viability at 100 µM [1]: 9%
viability at 25 µM [2]: 26%
viability at 100 µM [3]: 37%
Activity [4]: 100%
viability at 100 µM [5]: 55%
viability at 25 µM [6]: 87%
Activity [7]: 100%
viability at 25 µM [8]: 58%
Activity [9]: 100%

inhibition [11]: 8.2%
inhibition [12]: 55.5%
Activity [13]: 76.5%
inhibition [19]: inactive
Structure (SMILES): C[C@@H]1O[C@@H](OCC#Cc2c(-c3ccccc3)[nH]c3ccccc23)C[C@H](N)[C@H]1O
viability at 25 µM [2]: 7%
pIC50 [10]: 4.71
viability at 25 µM [6]: 2%
Activity [7]: 100%
pIC50 [14]: 4.76
viability at 25 µM [8]: < 1%
pIC50 [15]: 4.79
Activity [9]: 100%

inhibition [11]: 36.9%
inhibition [12]: 5.8%
Activity [13]: 67.5%
Structure (SMILES): C[C@@H]1O[C@@H](OCC#Cc2c(-c3ccccc3)sc3ccccc23)C[C@H](N)[C@@H]1O
viability at 25 µM [2]: < 1%
Activity [4]: 100%
pIC50 [10]: 5.59
viability at 25 µM [6]: < 1%
Activity [7]: 100%
pIC50 [14]: 5.15
viability at 25 µM [8]: < 1%
pIC50 [16]: 5.24
pIC50 [17]: 4.65
pIC50 [18]: 5.03
pIC50 [15]: 5.22
Activity [9]: 100%

Structure (SMILES): C#CCO[C@H]1C[C@H](N)[C@@H](O)[C@H](C)O1
viability at 100 µM [1]: 91%
viability at 100 µM [3]: 105%
viability at 100 µM [5]: 123%

Structure (SMILES): Ic1c(-c2ccccc2)oc2ccccc12
viability at 100 µM [1]: 97%
viability at 100 µM [3]: 84%
viability at 100 µM [5]: 128%

Structure (SMILES): OCC#Cc1c(-c2ccccc2)sc2ccccc12
viability at 100 µM [1]: 8%
viability at 25 µM [2]: 68%
viability at 100 µM [3]: 17%
viability at 100 µM [5]: 37%
viability at 25 µM [6]: 90%
viability at 25 µM [8]: 97%

Structure (SMILES): C#CCO[C@H]1CC[C@H](N)[C@H](C)O1
viability at 100 µM [1]: 99%
viability at 100 µM [3]: 112%
viability at 100 µM [5]: 107%

Structure (SMILES): c1ccc(-c2cc3ccccc3[nH]2)cc1 [2-PHENYL-1H-INDOLE]
viability at 100 µM [1]: 75%
viability at 100 µM [3]: 71%
viability at 100 µM [5]: 72%

Structure (SMILES): Cc1ccc(S(=O)(=O)n2c(-c3ccccc3)c(I)c3ccccc32)cc1
viability at 100 µM [1]: 82%
viability at 100 µM [3]: 90%
viability at 100 µM [5]: 114%
